The source made the active and inactive calls. No cut-off for these calls is given here.
Key:
[1] = target: 5-hydroxytryptamine receptor 2A (Rattus norvegicus, UniProt P14842); assay: Displacement of [3H]Ketanserin from rat cortex 5-HT2A receptor by liquid scintillation counter
In short: (§1)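 Competition binding. 5-HT1A: rat hippocampus, [3H]-8-OH-DPAT. 5-HT2A: rat cortex, [3H]-ketanserin. D2: rat striatum, [3H]-spiperone. 5-HT6: human receptor stably in HEK293, [3H]-LSD. 5-HT7: human receptor stably in HEK293, [3H]-5-CT. Vacuum filtration on GF/B filters, ice-cold washes, scintillation counting.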

[2] = target: D(3) dopamine receptor (Homo sapiens) (UniProt P35462); assay: Displacement of [3H]-methylspiperone from human cloned dopamine D3 receptor expressed in HEK293 cells at 10 '-6 M by liquid scintillation counter; format: cell-based
D(3) dopamine receptor (Homo sapiens), sequence (P35462 whole entry): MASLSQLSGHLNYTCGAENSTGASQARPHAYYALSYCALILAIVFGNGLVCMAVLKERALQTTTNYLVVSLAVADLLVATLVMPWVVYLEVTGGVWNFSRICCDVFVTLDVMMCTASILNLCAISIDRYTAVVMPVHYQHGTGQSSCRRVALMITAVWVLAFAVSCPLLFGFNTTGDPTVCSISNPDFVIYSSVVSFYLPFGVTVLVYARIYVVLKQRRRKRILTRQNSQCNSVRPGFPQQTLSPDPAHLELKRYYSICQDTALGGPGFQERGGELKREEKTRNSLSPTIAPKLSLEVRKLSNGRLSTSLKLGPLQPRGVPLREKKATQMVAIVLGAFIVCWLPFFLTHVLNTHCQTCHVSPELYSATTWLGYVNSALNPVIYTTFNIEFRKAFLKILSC

[3] = target: D(3) dopamine receptor (Homo sapiens) (UniProt P35462); assay: Displacement of [3H]-methylspiperone from human cloned dopamine D3 receptor expressed in HEK293 cells at 10 '-7 M by liquid scintillation counter; format: cell-based
[4] = target: T1, D(4) dopamine receptor (Homo sapiens) (UniProt P21917); assay: Displacement of [3H]-methylspiperone from human cloned dopamine D4 receptor expressed in HEK293 cells at 10 '-7 M by liquid scintillation counter; format: cell-based
T1 sequence (whole entry): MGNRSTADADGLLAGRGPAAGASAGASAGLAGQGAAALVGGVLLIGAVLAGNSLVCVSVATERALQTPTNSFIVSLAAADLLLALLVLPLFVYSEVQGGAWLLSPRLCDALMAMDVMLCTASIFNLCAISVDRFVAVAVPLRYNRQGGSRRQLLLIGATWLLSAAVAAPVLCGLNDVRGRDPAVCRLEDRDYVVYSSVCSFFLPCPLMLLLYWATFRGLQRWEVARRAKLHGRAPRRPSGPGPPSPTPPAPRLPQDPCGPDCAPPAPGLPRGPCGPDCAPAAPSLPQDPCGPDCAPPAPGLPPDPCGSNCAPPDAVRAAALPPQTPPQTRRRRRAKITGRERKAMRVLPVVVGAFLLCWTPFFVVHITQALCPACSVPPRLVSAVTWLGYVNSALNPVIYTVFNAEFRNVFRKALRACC

[5] = target: T1, D(4) dopamine receptor (Homo sapiens); assay: Displacement of [3H]-methylspiperone from human cloned dopamine D4 receptor expressed in HEK293 cells at 10 '-6 M by liquid scintillation counter; format: cell-based
[6] = target: T2, 5-hydroxytryptamine receptor 1A (Rattus norvegicus, UniProt P19327); assay: Displacement of [3H]8-OH-DPAT from rat hippocampus 5-HT1A receptor by liquid scintillation counter; format: tissue-based; in short: as §1
T2 sequence (P19327 whole entry): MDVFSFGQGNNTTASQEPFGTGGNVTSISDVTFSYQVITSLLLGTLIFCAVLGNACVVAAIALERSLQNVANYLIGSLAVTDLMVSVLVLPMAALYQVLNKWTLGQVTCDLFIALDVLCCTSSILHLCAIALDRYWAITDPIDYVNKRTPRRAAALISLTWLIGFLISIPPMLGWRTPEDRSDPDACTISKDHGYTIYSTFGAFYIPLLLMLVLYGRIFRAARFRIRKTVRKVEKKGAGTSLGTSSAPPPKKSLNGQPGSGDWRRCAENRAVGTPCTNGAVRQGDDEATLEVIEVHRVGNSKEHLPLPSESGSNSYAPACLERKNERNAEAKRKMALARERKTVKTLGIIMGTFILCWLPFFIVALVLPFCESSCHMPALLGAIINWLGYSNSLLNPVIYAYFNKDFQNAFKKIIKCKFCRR

Mus musculus [7] = assay: Antipsychotic activity in CD1 mouse assessed as reduction in spontaneous locomotor activity measuring number of crossings at 1.25 to 5 mg/kg every 5 mins for 1 hr; format: functional, organism-based
In short: (§2)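 Male CD-1 mice, one per cage, habituated 30 min; photobeam crossings (ambulation) then counted over 1 h, logged every 5 min. Drugs suspended in 1% aqueous Tween 80 and given ip at 10 ml/kg, 30 min before test. For hyperactivity, MK-801 (0.2 mg/kg, in distilled water) was given ip 15 min before test. 5–10 mice/dose; mean ± SEM, one-way ANOVA with Bonferroni test.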

Mus musculus [8] = species on record: Mus musculus; assay: Antipsychotic activity in CD1 mouse assessed as inhibition of MK-801-induced hyperactivity measuring number of crossings measured every 5 mins for 1 hr; format: functional, organism-based; in short: as §2
Mus musculus [9] = assay: […] activity in ip dosed Swiss albino mouse assessed as inhibition of DOI-induced head twitches administered 20 mins before DOI challenge measured for 20 mins; format: functional; conditions: for ED50: read-out: ID50 (the source's name)
[10] = Selectivity ratio of compound Ki for rat hippocampus 5-HT1A receptor to human 5HT7 receptor; format: tissue-based
In short: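 Ratio of Ki values from competition binding: rat hippocampus 5-HT1A with [3H]-8-OH-DPAT versus human 5-HT7 in HEK293 with [3H]-5-CT; Ki by Cheng–Prusoff from 7–9 concentrations in triplicate.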

[11] = target: 5-hydroxytryptamine receptor 6 (Homo sapiens, UniProt P50406); assay: Displacement of [3H]-LSD from human full length cloned 5HT6 receptor expressed in human HEK293 cells by liquid scintillation counter; format: cell-based; in short: as §1
5-hydroxytryptamine receptor 6, sequence (P50406 whole entry): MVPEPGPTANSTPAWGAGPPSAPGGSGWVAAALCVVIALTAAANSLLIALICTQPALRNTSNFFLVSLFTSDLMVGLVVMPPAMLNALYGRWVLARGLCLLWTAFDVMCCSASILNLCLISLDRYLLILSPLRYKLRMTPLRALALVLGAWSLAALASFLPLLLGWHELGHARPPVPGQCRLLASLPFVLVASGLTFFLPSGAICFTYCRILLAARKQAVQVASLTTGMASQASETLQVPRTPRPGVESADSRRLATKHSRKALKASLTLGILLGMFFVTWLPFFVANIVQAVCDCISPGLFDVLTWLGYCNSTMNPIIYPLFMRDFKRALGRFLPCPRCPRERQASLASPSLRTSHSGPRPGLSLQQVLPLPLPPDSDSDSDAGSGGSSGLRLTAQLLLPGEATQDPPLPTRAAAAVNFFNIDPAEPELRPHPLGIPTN

[12] = target: 5-hydroxytryptamine receptor 7 (Homo sapiens, UniProt P34969); assay: Displacement of [3H]5-CT form human cloned 5HT7 receptor expressed in human HEK293 cells by liquid scintillation counter; format: cell-based; in short: as §1
5-hydroxytryptamine receptor 7, sequence (P34969 whole entry): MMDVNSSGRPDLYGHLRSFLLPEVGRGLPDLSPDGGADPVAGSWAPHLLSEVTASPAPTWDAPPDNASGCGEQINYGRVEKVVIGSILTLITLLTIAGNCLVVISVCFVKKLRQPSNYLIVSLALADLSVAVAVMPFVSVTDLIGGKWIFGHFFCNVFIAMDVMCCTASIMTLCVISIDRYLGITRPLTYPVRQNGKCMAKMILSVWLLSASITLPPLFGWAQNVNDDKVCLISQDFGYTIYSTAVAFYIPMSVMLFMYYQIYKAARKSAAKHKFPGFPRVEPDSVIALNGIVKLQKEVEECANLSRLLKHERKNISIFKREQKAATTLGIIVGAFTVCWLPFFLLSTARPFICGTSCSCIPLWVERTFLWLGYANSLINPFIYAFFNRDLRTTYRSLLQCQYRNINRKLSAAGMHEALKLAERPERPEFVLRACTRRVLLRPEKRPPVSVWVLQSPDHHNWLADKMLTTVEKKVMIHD

Mus musculus [13] = assay: Antipsychotic activity in CD1 mouse assessed as reduction in spontaneous locomotor activity measuring number of crossings at 0.5 to 1 mg/kg every 5 mins for 1 hr; format: functional, organism-based
In short: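 Male CD-1 mice; compound or reference ip 30 min before test plus vehicle. After 30 min habituation in individual cages, crossings counted over 1 h, recorded every 5 min; mean ± SEM; one-way ANOVA, Bonferroni.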

D(2) dopamine receptor = D(2) dopamine receptor (Rattus norvegicus, UniProt P61169); assay: Displacement of [3H]-spiperone from rat striatum dopamine D2 receptor by liquid scintillation counter; in short: as §1
D(2) dopamine receptor, sequence (P61169 whole entry): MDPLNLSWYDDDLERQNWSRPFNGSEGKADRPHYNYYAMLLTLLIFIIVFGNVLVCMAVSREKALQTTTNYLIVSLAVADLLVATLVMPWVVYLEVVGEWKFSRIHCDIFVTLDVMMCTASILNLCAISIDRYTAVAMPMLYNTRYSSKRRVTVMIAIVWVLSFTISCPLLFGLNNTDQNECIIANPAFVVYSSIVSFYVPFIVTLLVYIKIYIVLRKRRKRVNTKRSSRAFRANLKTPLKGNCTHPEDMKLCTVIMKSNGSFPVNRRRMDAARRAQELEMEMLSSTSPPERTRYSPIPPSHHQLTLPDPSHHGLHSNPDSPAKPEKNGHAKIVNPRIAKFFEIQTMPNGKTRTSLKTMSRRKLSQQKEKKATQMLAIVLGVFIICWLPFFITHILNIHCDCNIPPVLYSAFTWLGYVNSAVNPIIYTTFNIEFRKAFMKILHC

Mus musculus [14] = assay: […] activity in Swiss albino mouse assessed as inhibition of apomorphine-induced climbing behavior administered 10 mins before apomorphine challenge measured for 2 mins; format: functional
In short: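 Male Swiss albino mice; compounds ip in 1% Tween 80 suspension, 10 min before apomorphine 3 mg/kg. Climbing time (2–4 paws on bar wall) recorded for 2 min starting 20 min after apomorphine.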

Mus musculus [15] = assay: Antidepressant activity in mouse assessed as spontaneous locomotor activity 10 to 30 mg/kg; format: functional, organism-based
In short: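 Swiss albino mice given the forced swim doses ip 30 min before; placed individually in cages and channel crossings counted from 2 to 6 min with a multichannel activity monitor, matching the swim test observation period.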

Mus musculus [16] = assay: Antidepressant activity in Swiss albino mouse assessed as reduction in immobility time at 20 mg/kg measured for 4 mins by forced swim test; format: functional; set-up: scale not given: the % may be the effect or the level left
In short: (§3)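 Porsolt forced swim in male Swiss albino mice. Drugs ip (10 ml/kg; 1% Tween 80 suspension, imipramine in water) 30 min before. Cylinder 25 cm high, 10 cm diameter, 6 cm water at 23–25 °C, 6 min session; immobility scored over final 4 min. 5–10 mice/dose; one-way ANOVA with Bonferroni.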

Mus musculus [17] = assay: Antidepressant activity in Swiss albino mouse assessed as reduction in immobility time at 10 mg/kg measured for 4 mins by forced swim test; format: functional; set-up: scale not given: the % may be the effect or the level left; in short: as §3
Rattus norvegicus [18] = assay: Anxiolytic activity in Wistar rat assessed as increase in time spent in open arms at 5 mg/kg after 5 mins by plus-maze test (reference value: 13 +/- 2.3 %); format: functional
Rattus norvegicus [19] = assay: Anxiolytic activity in Wistar rat assessed as increase in open arm entries at 5 mg/kg after 5 mins by plus-maze test (reference value: 26.3 +/- 2.1 %); format: functional
Rattus norvegicus [20] = assay: Anxiolytic activity in Wistar rat assessed as increase in time spent in open arms at 2.5 mg/kg after 5 mins by plus-maze test (reference value: 13 +/- 2.3 %); format: functional
Rattus norvegicus [21] = assay: Anxiolytic activity in Wistar rat assessed as increase in open arm entries at 2.5 mg/kg after 5 mins by plus-maze test (reference value: 26.3 +/- 2.1 %); format: functional
Rattus norvegicus [22] = assay: Anxiolytic activity in Wistar rat assessed as increase in time spent in open arms at 1.25 mg/kg after 5 mins by plus-maze test (reference value: 13 +/- 2.3 %); format: functional
Rattus norvegicus [23] = assay: Anxiolytic activity in Wistar rat assessed as increase in open arm entries at 1.25 mg/kg after 5 mins by plus-maze test (reference value: 26.3 +/- 2.1 %); format: functional

5-hydroxytryptamine receptor 2A, sequence (P14842 whole entry): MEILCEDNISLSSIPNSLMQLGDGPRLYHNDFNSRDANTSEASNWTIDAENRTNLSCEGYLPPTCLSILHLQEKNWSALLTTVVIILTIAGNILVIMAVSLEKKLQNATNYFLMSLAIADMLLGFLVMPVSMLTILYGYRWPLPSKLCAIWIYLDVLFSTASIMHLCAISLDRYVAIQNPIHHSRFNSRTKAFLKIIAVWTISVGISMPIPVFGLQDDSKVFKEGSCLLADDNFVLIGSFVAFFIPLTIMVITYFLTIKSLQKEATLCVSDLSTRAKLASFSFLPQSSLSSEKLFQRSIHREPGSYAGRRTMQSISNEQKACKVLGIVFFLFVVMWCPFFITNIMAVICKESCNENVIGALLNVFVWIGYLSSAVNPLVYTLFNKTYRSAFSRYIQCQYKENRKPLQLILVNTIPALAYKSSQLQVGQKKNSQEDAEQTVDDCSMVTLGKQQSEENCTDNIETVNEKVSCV

O=S(=O)(NCCCCN1CCN(c2cccc(Cl)c2)CC1)c1ccc2ncccc2c1
Ki [1]: 42 nM

O=S(=O)(NCCCCN1CCN(c2ccc(Cl)cc2)CC1)c1cnc2ccccc2c1
inhibition [2]: 82% | inhibition [3]: 46% | inhibition [4]: 37% | inhibition [5]: 78% | Ki [1]: 56 nM | Ki [6]: 771 nM

CN1CCN(C2=Nc3cc(Cl)ccc3Nc3ccccc32)CC1
Activity (Mus musculus [7]): Active | inhibition (Mus musculus [8]): Dose-dependent effect

O=C(c1ccc(F)cc1)C1CCN(CCn2c(=O)[nH]c3ccccc3c2=O)CC1 [KETANSERIN]
ED50 (Mus musculus [9]): 0.12 mg/kg

O=S(=O)(NCCCCN1CCN(c2cccc(Cl)c2)CC1)c1cnc2ccccc2c1
inhibition [2]: 94% | inhibition [3]: 70% | inhibition [4]: 30% | Ki [1]: 22 nM

O=S(=O)(NCCCCN1CCN(c2cccc(Cl)c2)CC1)c1cccc2ccccc12
Ki [1]: 268 nM | Ratio Ki [10]: 10 | Ki [11]: 127 nM | Ki [12]: 36 nM | Ki [6]: 397 nM

O=S(=O)(NCCCCCN1CCN(c2ccc(Cl)cc2)CC1)c1cnc2ccccc2c1
Ki [1]: 114 nM | Ki [6]: 5800 nM

O=S(=O)(NCCCN1CCN(c2cccc(Cl)c2)CC1)c1cnc2ccccc2c1
Ki [1]: 206 nM

O=S(=O)(NCCCCN1CCN(c2cccc(Cl)c2)CC1)c1cccc2cccnc12
Ki [1]: 152 nM | Ki [11]: 3760 nM | Ki [12]: 25 nM | Ki [6]: 74 nM

O=S(=O)(NCCCCN1CCN(c2cccc(Cl)c2)CC1)c1ccc2ccccc2c1
Ki [1]: 22 nM | Ki [6]: 497 nM

O=S(=O)(c1cnc2ccccc2c1)N1CCC(CN2CCN(c3ccc(Cl)cc3)CC2)CC1
Ki [1]: 6000 nM | Ki [6]: 462 nM

O=C(CCCN1CCC(O)(c2ccc(Cl)cc2)CC1)c1ccc(F)cc1
Activity (Mus musculus [13]): Active | inhibition (Mus musculus [8]): Dose-dependent effect

O=S(=O)(NCCCCN1CCN(c2ccc(Cl)cc2)CC1)c1cncc2ccccc12
Ki [1]: 211 nM | Ki [6]: 1000 nM

O=S(=O)(NCCCN1CCN(c2ccc(Cl)cc2)CC1)c1cncc2ccccc12
Ki [6]: 888 nM

O=S(=O)(NCCCCN1CCN(c2ccc(Cl)cc2)CC1)c1ccc2cccnc2c1
Ki [1]: 63 nM | Ki [11]: 1730 nM | Ki [12]: 381 nM | Ki [6]: 868 nM

Cl.O=S(=O)(c1cnc2ccccc2c1)N1CCC(CCN2CCN(c3ccc(Cl)cc3)CC2)CC1
inhibition [2]: 90% | Ki (D(2) dopamine receptor): 56 nM | inhibition (Mus musculus [14]): Dose-dependent effect | ED50 (Mus musculus [14]; read-out: ID50 (the source's name)): 25 mg/kg | inhibition [3]: 52% | inhibition [4]: 63% | inhibition [5]: 90% | inhibition (Mus musculus [9]): Dose-dependent effect | ED50 (Mus musculus [9]): 5.12 mg/kg | Ki [1]: 31 nM | Ratio Ki [10]: 207 | Ki [11]: 24800 nM | Ki [12]: 40 nM | Ki [6]: 8300 nM | Activity (Mus musculus [15]): inactive

O=S(=O)(c1ccc2cccnc2c1)N1CCC(CN2CCN(c3ccc(Cl)cc3)CC2)CC1
Ki [1]: 761 nM | Ki [6]: 338 nM

CN(C)CCCN1c2ccccc2CCc2ccccc21.Cl [IMIPRAMINE HYDROCHLORIDE]
Activity (Mus musculus [16]): 52% | Activity (Mus musculus [17]): 26.5%

O=S(=O)(NCCCCN1CCN(c2ccc(Cl)cc2)CC1)c1ccc2ncccc2c1
Ki [1]: 44 nM | Ki [6]: 2030 nM

CN1C(=O)CN=C(c2ccccc2)c2cc(Cl)ccc21 [DIAZEPAM]
Activity (Rattus norvegicus [18]): 21.8% | Activity (Rattus norvegicus [19]): 35.4% | Activity (Rattus norvegicus [20]): 28.5% | Activity (Rattus norvegicus [21]): 46.6% | Activity (Rattus norvegicus [22]): 29.7% | Activity (Rattus norvegicus [23]): 63.7%

Reference: ChEMBL document CHEMBL1949570, “Quinoline- and isoquinoline-sulfonamide derivatives of LCAP as potent CNS multi-receptor-5-HT1A/5-HT2A/5-HT7 and D2/D3/D4-agents: the synthesis and pharmacological evaluation” (Bioorg Med Chem, 2012)
